Most compounds without a hit are left out; they make up all but 2% or so of the library.
NSD2 HMT inh = blocks human histone methyltransferase NSD2 | O96028 | hit rate 0.54% among 310,000 | AID 743445 | inhibition, % at 12.5 µM | NSD2 peptide methylation, AlphaScreen, 120 min; in the data active = inhibition above about 50%
ARNT-TACC3 inh = ARNT/TACC3 interaction disruption | inhibition, % at 9.99 µM | AID 623870 | hit rate 0.66% among 390,000 | AlphaScreen His-ARNT PAS-B/GST-TACC3 binding, luminescence; TACC3 fragment carries E629A point mutation | Q9Y6A5;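 active = mean inhibition of replicates at least 50% and at least half of replicates each reaching 50%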;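 also: 0% = complete ARNT plus TACC3 wells and 100% = ARNT alone without TACC3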
HGIII-sPLA2 inh = Inhibits HGIII-sPLA2 liposome hydrolysis, primary screen | Q9NZ20 | QFRET BODIPY PC-A2 liposome hydrolysis, fluorescence | inhibition, % at 12.2 µM | hit rate 0.56% among 370,000;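 active = inhibition above mean plus 3 SD of compounds lying within the high and low control bounds, cut at about 19% in these data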;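 also: 0% = median of test compound wells and 100% = no enzyme DMSO wells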
SR-BI HDL uptake = mouse SR-BI HDL lipid transfer inhibition; Q61009; ldlA[mSR-BI] CHO cells, DiI-HDL uptake fluorescence, 3 h; inhibition, % at 12.5 µM; hit rate 0.96% among 320,000;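 active = mean replicate inhibition of at least 70% and a set share of replicates each scoring 70 or more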;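 also: 0% = median of neutral control wells and 100% = median of positive control wells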
SR-BI DiI-HDL act = enhances SR-BI lipid uptake from DiI-HDL. CHO ldlA[mSR-BI] cells, DiI-HDL uptake fluorescence, 3 h; 100 = double the neutral-control signal. activation, % at 12.5 µM. hit rate 0.096% among 320,000;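 active = mean replicate activation of at least 60% and every replicate at or above 60%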;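 also: 0% = median plate neutral-control signal and 100% = twice that signal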
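Test system: SR-BI-overexpressing, LDLR-lacking CHO cells; Also added: labelled HDL, 10 µg/mL; Measured by: bottom-read cell fluorescence after medium removal, ex 550/em 595 nm; Timing: 3 h uptake period with compound, 37 °C; Buffer or medium: F12, 0.5% BSA, 25 mM HEPES; Doses: single compound concentration, delivered by pin transfer.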
Xi reactivation = X-chromosome reactivation activator; XiGFP mouse fibroblasts, % GFP-positive cells imaging, 3 d; cells co-treated with 5-aza-dC sensitizer; scaled so ellipticine positive control = 100%; activation, % at 7.58 µM; hit rate 0.055% among 360,000; AID 743238;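 active = mean normalized replicate activation at least 10% and every replicate at or above 10%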;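 also: 0% = median of on-plate neutral control wells and 100% = ellipticine 6 µM median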
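System: XiGFP fibroblasts, SV40-immortalized. Medium: DMEM plus 5-aza-dC sensitizer. Doses: single point. Timing: 3 d treatment, 15 min room-temperature fixation. Control set: ellipticine 6 µM.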
* marks the source's active call; other numbers are inactive results; x = no result given.

SMILES | NSD2 HMT inh | ARNT-TACC3 inh | HGIII-sPLA2 inh | SR-BI HDL uptake | SR-BI DiI-HDL act | Xi reactivation
O=[N+]([O-])c1ccccc1N/N=C\c1ccccc1Cl | 19 | 1 | 7 | 3 | -3 | x
O=C(Cn1nc(-c2ccccc2)ccc1=O)Nc1ccc(-n2cnnn2)cc1 | 3 | -4 | -6 | -116 | 116* | 0
CCC(C)c1ccc(NC(=S)N2CCN(c3ccccn3)CC2)cc1 (centres undefined) | 2 | -11 | -1 | 16 | -16 | 0
CN(C)CCOC1c2ccccc2CCc2ccc3ccccc3c21 (centres undefined) | 18 | 9 | -38 | -436 | 436* | 0
O=C(N/N=C/c1cc2c3c(c1O)CCCN3CCC2)c1ccccc1O | 13 | x | 6 | 140* | -140 | 0
CCOC(=O)c1c(C)oc2ccc(OCc3cc(C(=O)OC)oc3C)cc12 | 0 | 1 | -5 | 2 | -2 | x
COc1cc(OC)cc(C(=O)NCC(=O)OCc2cc(=O)oc3cc(OC)ccc23)c1 | -2 | -1 | -3 | x | x | 0
Oc1ccc(C[C@H]2CNC(=S)N2CC2CCCN2C[C@H](Cc2ccccc2)N2C[C@H](Cc3ccc(O)cc3)N(CCc3ccccc3)C2=S)cc1 (some centres undefined) | x | 33 | 2 | -108 | 108* | 0
COc1cccc(C(=O)N2N=C(c3ccccn3)CC2(O)C(F)(F)F)c1 (centres undefined) | -1 | 13 | 0 | -240 | 241* | 0
O=C(C[C@H]1C=C[C@@H](NC(=O)Cc2ccccn2)[C@H](CO)O1)NCCc1ccccc1 | x | -6 | x | x | x | 0
COc1ccccc1N(C)S(=O)(=O)c1ccc(C(=O)Nc2ccc(N3CCOCC3)cc2)cc1 | 3 | 9 | -5 | 54 | -54 | 1
Cc1cc(C(=O)COC(=O)c2ccc(NC(=O)CC#N)cc2)c(C)n1C1CC1 | 3 | -6 | -36 | 79* | -79 | 0
Cn1c(=O)[nH]c(=O)c2c1nc(N1CCN(c3ccccc3)CC1)n2CCSc1ncccn1 | x | -2 | -2 | -71 | 71* | 0
O=C1C=CC(=O)c2c(O)c(CO)c(CO)c(O)c21 | x | 12* | -52 | -8 | 8 | 0
N/C(CC(=O)Nc1cccc(C(F)(F)F)c1)=N/O | 7 | 0 | -24 | -89 | 89* | x
Cc1cccc(OCC(=O)N(C)c2c(N)n(Cc3ccccc3)c(=O)[nH]c2=O)c1C | 24 | -10 | 5 | -16 | 16 | 140*
CN(C)c1ccc(/C=N/NC(=O)C(=O)/C=C2\NC3(CCCC3)Cc3ccccc32)cc1 | 3 | -1 | -1 | 94* | -94 | x
N#Cc1cccc(-c2ccc3c(c2)[C@@H]2[C@@H](CCN2Cc2ccncc2)[C@@H](CO)N3)c1 | x | 25* | x | x | x | 0
CCOC(=O)CCc1ccc(NC(=O)/C=C/c2ccc([N+](=O)[O-])o2)cc1 | 1 | 6 | 7 | 74* | -74 | 6
O=C(N1CCOCC1)C12CC3CC(C1)CC(C(=O)N1CCOCC1)(C3)C2 | -3 | -6 | 5 | 11 | -11 | x
CCN(CC)CCNC(=O)c1cc2c(-c3ccc(Cl)cc3)nn(C)c2s1 | x | 26 | 6 | 69 | -69 | 0
COc1ccc(-c2[nH]c(-c3ccc(SC)cc3)nc2SCC(=O)Nc2nccs2)cc1 | 0 | 3 | 7 | 87* | -87 | 0
CCNC(=O)[C@@H]1[C@@H](CO)[C@@H]2Cn3c(ccc(-c4ccccc4)c3=O)[C@@H]2N1Cc1ccccn1 | x | 43* | x | x | x | 0
Cc1ccsc1/C=N/NC(=O)c1sccc1C | 1 | 1 | 0 | 4 | -4 | x
O=C(CCCC(=O)NN=Cc1ccc(Cl)cc1Cl)NN=Cc1ccc(Cl)cc1Cl | -1 | 2 | -2 | 96* | -96 | 0
SMILES | NSD2 HMT inh | ARNT-TACC3 inh | HGIII-sPLA2 inh | SR-BI HDL uptake | SR-BI DiI-HDL act | Xi reactivation
O=C(C[C@@H]1CC[C@H](NC(=O)Nc2ccc3c(c2)OCO3)[C@H](CO)O1)NCc1ccc(Cl)cc1 | x | 12 | x | x | x | 0
CC(C)COc1cccc(C(=O)N(CC(=O)Nc2ccccc2C(F)(F)F)Cc2ccco2)c1 | x | -8 | -6 | 28 | -28 | 0
COC(=O)c1ccc(Cn2nc(-c3ccccc3)ccc2=O)cc1 | 1 | -11 | 2 | -7 | 7 | 0
COc1ccc(NC(=O)C(=O)NCCN2CCN(C(=O)c3cccc(Br)c3)CC2)cc1 | -2 | -2 | 0 | 43 | -43 | 0
COc1ccc(S(=O)(=O)NCC(=O)N2CCN(c3ccccn3)CC2)c(OC)c1 | 0 | x | 0 | x | x | x
C(=Cc1c[nH]c2ccccc12)c1nccc2ccccc12 | -15 | 4 | -17 | 71* | -71 | 0
COCc1cc(N2CCOCC2)nc(-c2ccccc2)n1 | 0 | 1 | 3 | 38 | -38 | 0
Cc1ccc(C(=O)OCn2nnc3ccccc3c2=O)cc1[N+](=O)[O-] | 30 | -6 | 4 | -8 | 8 | 0
Cn1nc(-c2ccccc2F)c2cc(C(=O)Nc3ccc4c(c3)OCCO4)sc21 | 3 | -3 | -9 | 60 | -60 | x
COc1ccc(/C=N/NC(=O)c2cc(-c3cccnc3)nc3ccccc23)c(OC)c1 | -5 | 0 | 0 | 74* | -74 | 0
COc1ccc(OCC(=O)N2CCN(c3nnc(-c4ccc(C)cc4)c4ccccc34)CC2)cc1 | 5 | 4 | -4 | 77* | -77 | 0
COc1cccc(-c2cc(C(F)(F)F)n3nc(C(=O)N4CCCCC4c4cccnc4)cc3n2)c1 (centres undefined) | -8 | 3 | 0 | 77* | -77 | 0
O=C(O)CN(CC(=O)O)CC(=O)O | x | 65* | -9 | -7 | 7 | 0
O=C(N/N=C/c1c(O)n(-c2ccc(Cl)cn2)c(=O)c2ccccc12)c1ccncc1 | 0 | 42* | 6 | 39 | -39 | 0
Cc1ccc(Nc2nnc(SCC(=O)Nc3ncc(C(F)(F)F)cc3Cl)s2)cc1 | 3 | -6 | 1 | 5 | -5 | 0
CC(C)C(=O)Nc1ccc2c(c1)C(=O)N(C)[C@H]1CC[C@H](CC(=O)O)O[C@H]1CO2 | x | -4 | x | x | x | 0
O=c1oc2cc(O)ccc2cc1-c1nc2c(s1)CCc1ccccc1-2 | -2 | -18 | -40 | -3 | 3 | 95*
Cn1c(=O)c(NC2CCCCC2)c2c3c(cccc31)C(=O)c1ccccc1-2 | -25 | -45 | -66 | 50 | -50 | 116*
O=C(Nc1ccc(F)cc1)c1ccc2c(c1)S(=O)(=O)N=C1CCCCCN12 | -2 | -2 | -4 | 7 | -7 | 0
